Test results published in ChEMBL document CHEMBL1140092, “New chimeric antimalarials with 4-aminoquinoline moiety linked to a tetraoxane skeleton” (J Med Chem, 2008).
The source made the active and inactive calls.

What was measured:
Plasmodium falciparum [1] = assay: Antimalarial activity against chloroquine-sensitive Plasmodium falciparum D6; assay type: functional, organism-based
Outline: (§1)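 In vitro blood-stage assay with P. falciparum clones: D6 (Sierra I/UNC isolate), W2 (Indochina I isolate) and TM91C235 (Southeast Asian isolate). Activity was expressed as IC90.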

Plasmodium falciparum [2] = assay: Antimalarial activity against chloroquine-resistant, mefloquine-susceptible Plasmodium falciparum W2; assay type: functional, organism-based; outline: as §1
Plasmodium falciparum [3] = assay: Antimalarial activity against multidrug-resistant Plasmodium falciparum TM91C235; assay type: functional, organism-based; outline: as §1
Plasmodium berghei [4] = assay: Antimalarial activity against Plasmodium berghei KBG173 infected ICR mice (Mus musculus) at 320 mg/kg/day peroral dose from day 3 post infection at day 31 by modified Thompson test; assay type: functional, organism-based
Outline: (§2)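 Modified Thompson test in groups of five ICR mice. Mice were inoculated ip with P. berghei KBG 173-infected erythrocytes on day 0. Compound was suspended in 0.5% hydroxyethylcellulose-0.1% Tween 80 and given orally once daily on days 3-5. Blood smears were read on days 6-31. Cure was defined as alive on day 31 with no parasites in a blood film. Necropsy followed.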

Plasmodium berghei [5] = assay: Antimalarial activity against Plasmodium berghei KBG173 infected ICR mice (Mus musculus) at 20 mg/kg/day peroral dose from day 3 post infection at day 31 by modified Thompson test; assay type: functional, organism-based; outline: as §2
Plasmodium berghei [6] = assay: Antimalarial activity against Plasmodium berghei KBG173 infected ICR mice (Mus musculus) at 320 mg/kg/day peroral dose from days 3 to 5 post infection; assay type: functional; details: route oral; outline: as §2
Plasmodium berghei [7] = assay: Antimalarial activity against Plasmodium berghei KBG173 infected ICR mice (Mus musculus) assessed at 80 mg/kg/day peroral dose from days 3 to 5 post infection; assay type: functional; details: route oral; outline: as §2
Plasmodium berghei [8] = assay: Antimalarial activity against Plasmodium berghei KBG173 infected ICR mice (Mus musculus) assessed at 20 mg/kg/day peroral dose from days 3 to 5 post infection; assay type: functional; details: route oral; outline: as §2
Mus musculus = assay: Toxicity in Plasmodium berghei KBG173-infected ICR mice (Mus musculus) at 960 mg/kg, perorally for 3 days; assay type: organism-based; set-up: dose 960 mg/kg, route oral; details: in vivo, po, 72 h
Outline: (§3)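 Orally dosed, P. berghei KBG 173-infected ICR mice in groups of five received compound suspended in 0.5% hydroxyethylcellulose-0.1% Tween 80 once daily for three consecutive days. Doses went up to 960 mg/kg. Toxicity was judged by survival and by gross lesions at necropsy.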

[9] = Metabolic stability in human liver microsomes assessed as half life; assay type: ADME, Microsome
[10] = Metabolic stability in mouse liver microsomes assessed as half life; assay type: ADME, Microsome
[11] = test system: Mycobacterium tuberculosis; assay: Antitubercular activity against Mycobacterium tuberculosis H37Rv at 6.26 ug/ml by alamar blue assay; assay type: functional
Outline: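 Screened against M. tuberculosis H37Rv at TAACF by Alamar blue assay at a cutoff of 6.26 µg/mL. Active was defined as >90% inhibition.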

[12] = Toxicity in Plasmodium berghei KBG173-infected perorally dosed ICR mice (Mus musculus) assessed as maximum tolerated dose; assay type: organism-based; details: in vivo, po; outline: as §3
[13] = test system: Mycobacterium tuberculosis; assay: Antitubercular activity against Mycobacterium tuberculosis H37Rv by microplate alamar blue assay; assay type: functional
Outline: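 M. tuberculosis H37Rv was tested at TAACF by microplate Alamar blue assay (MABA). Inhibitory activity was reported as IC90.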

Row | SMILES | IC50 (Plasmodium falciparum [1]) | IC90 (Plasmodium falciparum [1]) | IC50 (Plasmodium falciparum [2]) | IC90 (Plasmodium falciparum [2]) | IC50 (Plasmodium falciparum [3]) | IC90 (Plasmodium falciparum [3]) | Activity (Plasmodium berghei [4]) | Activity (Plasmodium berghei [5]) | Survival (Plasmodium berghei [6]) | Survival (Plasmodium berghei [7]) | Survival (Plasmodium berghei [8]) | Activity (Mus musculus) | half-life [9] | half-life [10] | inhibition at 6.26 µg/mL [11] | MTD [12] | IC90 [13]
1 | O=C(NCCNc1ccnc2cc(Cl)ccc12)C1CCC2(CC1)OOC1(CCCCC1)OO2 | 0.00233 µM | 0.00375 µM | 0.002 µM | 0.00226 µM | 0.0037 µM | 0.00738 µM | Active | inactive | >31 days | 26.2 days | 14.2 days | Non-toxic | > 1 h | > 1 h | > 90% | > 960 mg/kg | 
2 | CC(=O)O[C@H]1C[C@H]2[C@@H]([C@H](OC(C)=O)C[C@@H]3CC4(CC[C@@]32C)OOC2(CCCCC2)OO4)[C@@H]2CC[C@H]([C@H](C)CCCNCCNc3ccnc4cc(Cl)ccc34)[C@@]12C | 0.0335 µM | 0.103 µM | 0.0229 µM | 0.0303 µM | 0.0302 µM | 0.16 µM |  |  |  |  |  |  |  |  | > 90% |  | 0.33 µM
3 | OC(c1cc(C(F)(F)F)nc2c(C(F)(F)F)cccc12)C1CCCCN1 (configuration not stated) [MEFLOQUINE] | 0.019 µM | 0.0448 µM | 0.00535 µM | 0.0186 µM | 0.0475 µM | 0.153 µM |  |  |  |  |  |  |  |  |  |  | 
4 | CCN(CC)CCCC(C)Nc1ccnc2cc(Cl)ccc12 (configuration not stated) [CHLOROQUINE] |  | 0.0159 µM |  | 0.64 µM |  | 0.264 µM |  |  |  |  |  |  |  |  |  |  | 
5 | CC(=O)O[C@H]1C[C@H]2[C@@H]([C@H](OC(C)=O)C[C@@H]3CC4(CC[C@@]32C)OOC2(CCCCC2)OO4)[C@@H]2CC[C@H]([C@H](C)CCC(=O)NCCNc3ccnc4cc(Cl)ccc34)[C@@]12C | 0.00653 µM | 0.0106 µM | 0.00447 µM | 0.0107 µM | 0.00854 µM | 0.0172 µM |  |  |  |  |  |  |  |  | > 90% |  | 0.4 µM
6 | Clc1ccc2c(NCCNCC3CCC4(CC3)OOC3(CCCCC3)OO4)ccnc2c1 | 0.00905 µM | 0.0182 µM | 0.00576 µM | 0.0124 µM | 0.0099 µM | 0.0183 µM | Active | inactive | >31 days | 26.4 days | 15.8 days | Non-toxic |  |  | > 90% | > 960 mg/kg | < 0.43 µM
7 | C[C@@H]1CC[C@H]2[C@@H](C)C(=O)O[C@@H]3O[C@@]4(C)CC[C@@H]1[C@]32OO4 [ARTEMISININ] | 0.009 µM | 0.0128 µM | 0.0067 µM | 0.0115 µM | 0.013 µM | 0.0174 µM |  |  |  |  |  |  |  |  |  |  | 
